Assay outcomes as filed in PubChem.
Casp6 inh = human caspase-6 inhibitors, primary screen, biochemical, VEID-R110 fluorescence, single point, set 2; hit rate 0.53% among 350,000; AID 686996, 2013; inhibition, % at 12.5 µM; P55212; purified caspase-6, Z-VEID-R110 cleavage fluorescence;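 active = mean inhibition across replicates at least about 35%, with every replicate also reaching that limit, limit read from the data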;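 note: 0% = median of neutral control wells and 100% = no fluorescence left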
NSD2 inh = NSD2 histone methyltransferase inhibitors, primary screen, biochemical, AlphaScreen, single concentration, set 2; hit rate 0.54% among 310,000; AID 743445, 2014; NSD2 peptide methylation, 120 min; inhibition, % at 12.5 µM; Histone-lysine N-methyltransferase NSD2 (Homo sapiens), O96028; in the data active = inhibition above about 50%
Target sequence (O96028 whole entry, looked up): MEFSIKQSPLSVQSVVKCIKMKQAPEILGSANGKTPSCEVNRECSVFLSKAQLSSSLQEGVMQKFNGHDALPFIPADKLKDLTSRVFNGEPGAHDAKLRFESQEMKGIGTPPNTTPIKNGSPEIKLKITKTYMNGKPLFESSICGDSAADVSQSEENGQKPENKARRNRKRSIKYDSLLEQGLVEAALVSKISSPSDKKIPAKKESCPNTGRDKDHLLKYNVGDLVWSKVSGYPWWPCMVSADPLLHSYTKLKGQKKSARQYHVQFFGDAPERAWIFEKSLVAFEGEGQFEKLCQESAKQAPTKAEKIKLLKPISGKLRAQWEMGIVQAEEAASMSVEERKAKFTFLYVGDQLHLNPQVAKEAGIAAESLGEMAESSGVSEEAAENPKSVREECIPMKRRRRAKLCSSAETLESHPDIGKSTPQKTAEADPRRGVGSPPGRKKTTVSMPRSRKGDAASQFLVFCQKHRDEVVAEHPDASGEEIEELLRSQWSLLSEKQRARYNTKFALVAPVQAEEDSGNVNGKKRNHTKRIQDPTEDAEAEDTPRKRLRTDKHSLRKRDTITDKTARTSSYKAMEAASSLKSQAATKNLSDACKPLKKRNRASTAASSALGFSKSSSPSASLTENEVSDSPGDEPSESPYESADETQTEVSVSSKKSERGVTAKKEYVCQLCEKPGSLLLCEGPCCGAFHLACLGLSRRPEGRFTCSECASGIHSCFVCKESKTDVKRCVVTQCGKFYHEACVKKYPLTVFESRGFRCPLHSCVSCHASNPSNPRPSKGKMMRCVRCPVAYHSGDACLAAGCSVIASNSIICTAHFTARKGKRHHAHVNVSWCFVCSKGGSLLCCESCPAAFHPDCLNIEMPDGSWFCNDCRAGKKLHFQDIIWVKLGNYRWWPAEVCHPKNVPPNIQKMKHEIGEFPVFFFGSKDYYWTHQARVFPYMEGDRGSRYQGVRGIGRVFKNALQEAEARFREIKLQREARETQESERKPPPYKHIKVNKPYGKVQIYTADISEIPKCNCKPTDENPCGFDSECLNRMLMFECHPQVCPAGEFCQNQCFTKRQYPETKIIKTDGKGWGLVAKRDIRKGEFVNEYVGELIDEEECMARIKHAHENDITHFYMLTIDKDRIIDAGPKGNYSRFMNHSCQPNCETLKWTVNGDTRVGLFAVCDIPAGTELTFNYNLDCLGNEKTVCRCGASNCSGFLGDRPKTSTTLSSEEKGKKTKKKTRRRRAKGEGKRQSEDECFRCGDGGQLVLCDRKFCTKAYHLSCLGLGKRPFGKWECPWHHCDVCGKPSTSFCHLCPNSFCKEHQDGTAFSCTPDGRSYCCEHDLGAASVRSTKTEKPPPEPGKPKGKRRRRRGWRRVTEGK
TDP2 inh = human TDP2 enzyme inhibitors, primary screen, biochemical, epi absorbance, recombinant enzyme; Tyrosyl-DNA phosphodiesterase 2 (Homo sapiens), O95551; inhibition, % at 12.8 µM; hit rate 0.34% among 370,000; T5PNP hydrolysis, p-nitrophenol absorbance 415 nm; AID 720702, 2013;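 active = inhibition above the mean of all tested compounds plus 3 SD, set per campaign, cut at about 25% in these data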;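 note: 0% = DMSO with enzyme and 100% = buffer with substrate but no TDP2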
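System – recombinant human TDP2 · Quantity – TDP2 enzyme at 120 nM final · Doses – single concentration, 12.8 µM nominal, with 1% DMSO · Incubation – 2 h at 37 °C · Measured by – epi absorbance of p-nitrophenol freed from T5PNP by hydrolysis · Read-out – % inhibition relative to enzyme-containing and enzyme-free wells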
MBD2 inh = inhibitors of MBD2 binding to methylated DNA, primary screen, biochemical, TR-FRET, DNA-binding domain, human; Methyl-CpG-binding domain protein 2 (Homo sapiens), Q9UBB5; hit rate 0.31% among 370,000; MBD2 binding to methylated oligonucleotide; inhibition, % at 4.4 µM; in the data active = inhibition above about 13%
LEDGF integ inh = blockers of LEDGF/p75-dependent integrase strand transfer – biochemical, TR-FRET, high throughput, primary screen. TR-FRET IN-LEDGF/p75 DNA integration, Eu/Cy5. inhibition, % at 3.7 µM. hit rate 0.64% among 370,000;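 active = inhibition above the screen-wide mean plus 3 SD, cut at about 13% in these data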;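 note: signal is the Cy5 over europium emission ratio at 671 and 618 nm; 0% = plate median of compound wells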
UHRF1 binding = UHRF1 methylated DNA binding inhibitors, primary screen, counter-screen for MBD2 inhibitor project, biochemical, TR-FRET, human UHRF1, single concentration | hit rate 0.75% among 370,000 | AID 687016, 2013 | inhibition, % at 4.4 µM | UHRF1 binding to methylated oligo; in the data active = inhibition above about 21%;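 note: UHRF1 SRA domain binding a hemimethylated CpG hairpin DNA probe; 0% = median of test compound wells and 100% = reference inhibitor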
IN multimer act = HIV-1 IN multimer formation enhancers, counter-screen for LEDGF/p75 integration inhibitor project, biochemical, TR-FRET; shares compounds with LEDGF integ inh; activation, % at 7.7 µM; TR-FRET HIV-1 integrase multimerization; hit rate 17% among 2,000; in the data active = activation above about 8.9%
TRFRET interf = TR-FRET optical interference artefacts, confirmation, artefact control for LEDGF/p75-dependent integration inhibitor project, biochemical, HIV-1 IN multimerization; shares compounds with LEDGF integ inh; TR-FRET optical interference counterscreen; inhibition, % at 7.7 µM; 2,000 tested, under 10 active; AID 1053135, 2014;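 active = inhibition above the mean over all tested compounds plus 3 SD, which no compound reached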;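 note: 0% = integrase with antibodies and DMSO and 100% = antibodies without integrase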
IN-LEDGF confirm = inhibitors of HIV-1 IN-LEDGF/p75 DNA integration, confirmation, biochemical, TR-FRET; hit rate 36% among 2,000; inhibition, % at 3.7 µM; shares compounds with LEDGF integ inh; TR-FRET LEDGF/p75-dependent HIV-1 integration; AID 1053136, 2014; in the data active = inhibition above about 14%
Starred values were filed as active, the others as inactive; · = not tested or not shown. Hits are enriched below; roughly 1.8% of the tested compounds scored in any of these assays.

SMILES	Casp6 inh	NSD2 inh	TDP2 inh	MBD2 inh	LEDGF integ inh	UHRF1 binding	IN multimer act	TRFRET interf	IN-LEDGF confirm
CCCNC(=O)[C@@H]1[C@@H](CO)[C@@H]2Cn3c(ccc(-c4cccc(F)c4)c3=O)[C@H]1N2C(C)=O	2.0	·	·	·	·	·	·	·	·
CCCC(=O)Nc1ccc2c(c1)OC[C@@H](C)N(C(=O)CC1CC1)C[C@@H](C)[C@H](OC)CN(C)C2=O	0.0	·	·	·	·	·	·	·	·
COC(=O)c1c(NC(=O)CN2CCC3(O)CCCCC3C2c2cc(OC)ccc2OC)sc(C)c1C (stereo not drawn)	·	-0.3	-2.7	-3.3	14.9*	-2.8	0.5	-2.6	-8.8
CCOC(=O)c1c(-c2ccccc2)csc1N1C(=O)Nc2ccccc2N1O	1.9	1.7	-0.3	0.4	4.4	0.6	·	·	·
COCc1cc(N2CCN(C(=O)OC(C)(C)C)C[C@@H]2C)ccc1N1CC[C@H](O)C1	7.9	·	2.3	-6.8	16.9*	-5.0	3.5	-17.8	1.9
Oc1cccc(Nc2ccccc2)c1	-5.0	·	2.8	-0.1	16.2*	-1.1	25.7*	-83.3	0.7
CC(C)Cc1nc(SCC(=O)Nc2nnc(CC(C)C)s2)n[nH]1	-2.0	·	-3.0	2.3	13.9*	3.3	-1.1	5.4	2.8
COc1cccc(NC(=O)CSc2nnc(-c3ccco3)c(-c3ccco3)n2)c1	42.9*	20.6	8.8	2.0	24.6*	14.4	8.3	-29.7	38.8*
C#Cc1ccc([C@H]2C=C(C(=O)Nc3ccccc3)O[C@@H](OCCCCO)C2)cc1	-1.9	·	·	·	·	·	·	·	·
O=C(C=C1SCCS1)/C=C/c1ccco1	·	-0.7	-8.5	1.6	14.3*	1.4	5.3	-26.6	35.5*
C[C@H]1CN([C@@H](C)CO)C(=O)c2cc(NC(=O)CCC(F)(F)F)ccc2O[C@@H]1CN(C)S(=O)(=O)c1ccc(Cl)cc1	-0.6	·	·	·	·	·	·	·	·
CCCNC(=O)c1cc(C2CCCN(S(=O)(=O)c3cccc4cccnc34)C2)on1 (stereo not drawn)	-2.0	-0.1	-6.6	0.5	37.0*	-0.8	-4.1	14.6	0.7
O=C(c1ccncc1)N1CCCCN2[C@H](CO)[C@@H](c3ccc(C#Cc4ccccn4)cc3)[C@@H]2C1	2.4	·	·	·	·	·	·	·	·
c1cn2cc(-c3ccc(CN4CCOCC4)cc3)ccc2n1	-6.7	-2.3	1.9	-3.9	88.9*	-0.2	1.2	-4.3	-1.4
O=C1/C(=C/c2ccco2)Oc2c1ccc(O)c2CN1CCCCC1	·	8.6	5.6	0.7	22.4*	13.8	12.9*	-64.8	23.2*
O=C1SC(SCc2ccccc2)=N/C1=C\c1ccco1	·	15.2	13.5	8.7	26.1*	29.2*	0.0	0.2	1.1
Cc1ccccc1S(=O)(=O)N1CC[C@@H]2[C@@H](CO)Nc3ccc(C#Cc4ccccc4)cc3[C@@H]21	-2.8	·	·	·	·	·	·	·	·
O=C(C1CCCCC1)N1CCN(C(=O)C2CCCCC2)CC1	0.7	-2.1	-10.7	1.6	-8.5	2.5	·	·	·
COC(=O)COc1cc(Cl)c(C=O)cc1OC	0.0	1.3	10.9	-0.2	3.6	-0.9	·	·	·
C/C=C/c1cnc2c(c1)C(=O)N([C@@H](C)CO)C[C@H](C)[C@H](CN(C)C(=O)Nc1ccc(OC)cc1)O2	0.5	·	·	·	·	·	·	·	·
COc1ccc(CNC(=O)C2CCCN(c3nccc(C)n3)C2)cc1 (stereo not drawn)	·	25.3	14.7	-4.8	22.9*	3.0	0.2	-1.2	0.5
CC(C)NC(=O)N1C[C@H]2[C@@H](c3ccccc31)[C@@H](CO)N2C(=O)c1ccccc1	-6.1	·	·	·	·	·	·	·	·
O=C(NCc1ccco1)c1ccc(S(=O)(=O)N2CCOCC2)cc1	·	5.3	10.6	-0.1	14.4*	12.3	1.5	-7.6	19.9*
O=c1cc(-c2ccc(O)c(O)c2)oc2c1ccc1ccccc12	10.8	5.7	-6.0	10.3	51.0*	-1.4	1.5	-7.6	68.2*
CC(=O)Nc1cccc(C(=O)O)n1	-1.9	-3.7	-2.1	-1.9	-1.6	0.6	·	·	·
SMILES	Casp6 inh	NSD2 inh	TDP2 inh	MBD2 inh	LEDGF integ inh	UHRF1 binding	IN multimer act	TRFRET interf	IN-LEDGF confirm
COc1ccc(/C=N/n2c(N)nc3ccccc32)cc1OC	·	-1.0	-3.6	6.6	23.7*	9.1	-0.3	1.4	-6.7
CCCn1c(NC(=O)c2ccc(C)cc2)nc2ccccc21	·	-1.0	2.5	4.8	19.0*	1.3	-2.0	10.0	22.4*
O=C(N[C@H]1CC[C@H](CCNC(=O)C2CC2)O[C@H]1CO)c1ccccn1	7.3	·	·	·	·	·	·	·	·
C[C@H](CO)N1C[C@H](C)[C@H](CN(C)S(=O)(=O)c2cn(C)cn2)Oc2ccc(NC(=O)CCN3CCOCC3)cc2C1=O	-0.5	·	·	·	·	·	·	·	·
O=C(Nc1ccc(F)cc1)NC1CCN(Cc2nnnn2Cc2ccco2)CC1	·	10.2	-8.3	8.6	13.9*	18.7	-1.1	4.1	-0.7
O=C1CSc2ccccc2N1Cc1ccc(F)cc1	2.4	-2.2	-4.5	-1.3	38.4*	-2.9	1.5	-5.2	-5.4
CN(Cc1ccccc1)C(=O)c1nc[nH]c1C(=O)N(C)Cc1ccccc1	0.2	·	2.6	2.4	16.6*	0.8	0.4	-2.0	6.7
Cc1cnc(C=NNC(N)=S)c2cccc(N)c12	66.4*	36.6	15.2	-3.8	16.5*	11.0	19.6*	-98.5	61.0*
N#Cc1cccc(-c2ccc([C@@H]3[C@@H](CO)N4CCCCN(C(=O)Nc5ccccc5)C[C@@H]34)cc2)c1	0.8	·	·	·	·	·	·	·	·
CCCC(=O)N1CCCC1(C)C(=O)Nc1cc(C)ccc1C (stereo not drawn)	2.2	-2.3	2.9	-0.4	85.2*	2.9	-0.3	1.4	-13.7
